Assays:
[1] = Toxicity ip dosed whole-body gamma-irradiated mouse compound administered 30 mins prior irradiation; format: organism-based; conditions: in vivo
[2] = system: Mus musculus; experiment: Antiradiation activity in ip dosed whole-body gamma-irradiated mouse assessed as increase in mouse survival rate compound administered 30 mins prior irradiation; format: functional; conditions: light or radiation study, read-out: MED
Procedure, shortened: (§1)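 Mice were dosed ip or po with compound in water, or in physiological saline containing 0.3% methylcellulose and 0.1% Tween 80, usually at pH 5–7. Dosing came 15, 30 or 60 min before whole-body ¹³⁷Cs γ irradiation (141.5 rd/min; 849 rd for most compounds). The dose reported is the lowest giving the highest survival rate. Read-out was % survival at 30 days.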

[3] = system: Mus musculus; experiment: Antiradiation activity in ip dosed whole-body gamma-irradiated mouse assessed as mouse survival compound administered 30 mins prior irradiation measured after 30 days relative to control; format: functional; procedure, shortened: as §1
[4] = system: Mus musculus; experiment: Protective index, ratio of LD50 for mouse to ED50 for antiradiation activity in ip dosed whole-body gamma-irradiated mouse
Procedure, shortened: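 After ip dosing and whole-body ¹³⁷Cs γ irradiation (141.5 rd/min), ED50 (dose for 50% survival) was estimated from log dose-probit survival plots. Protective index was approximated as approx LD50 (mg/kg) × 1.5 / ED50 (mg/kg).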

[5] = system: Mus musculus; experiment: Antiradiation activity in po dosed whole-body gamma-irradiated mouse assessed as increase in mouse survival rate compound administered 30 mins prior irradiation; format: functional; conditions: light or radiation study, read-out: MED; procedure, shortened: as §1
[6] = system: Mus musculus; experiment: Antiradiation activity in ip dosed whole-body gamma-irradiated mouse assessed as increase in mouse survival rate compound administered 15 mins prior irradiation; format: functional; conditions: light or radiation study; procedure, shortened: as §1
[7] = Toxicity ip dosed whole-body gamma-irradiated mouse compound administered 15 mins prior irradiation; format: organism-based; conditions: in vivo
[8] = Toxicity po dosed whole-body gamma-irradiated mouse compound administered 30 mins prior irradiation; format: organism-based; conditions: in vivo
[9] = system: Mus musculus; experiment: Antiradiation activity in ip dosed whole-body gamma-irradiated mouse assessed as mouse survival compound administered 15 mins prior irradiation measured after 30 days relative to control; format: functional; procedure, shortened: as §1
[10] = system: Mus musculus; experiment: Antiradiation activity in po dosed whole-body gamma-irradiated mouse assessed as mouse survival compound administered 30 mins prior irradiation measured after 30 days relative to control; format: functional; procedure, shortened: as §1

SMILES	LD50 at 0.5 h [1] [mg/kg]	minimal effective dose [2] [mg/kg]	Survival [3] [%]	PI [4]	minimal effective dose [5] [mg/kg]	ED50 [6] [mg/kg]	minimal effective dose ([6]; read-out: MED) [mg/kg]	LD50 at 0.25 h [7] [mg/kg]	LD50 at 0.5 h [8] [mg/kg]	Survival [9] [%]	Survival [10] [%]
Br.NCC(N)CS (stereo unspecified)	800	200	20	–	–	–	–	–	–	–	–
Cl.NCCCC[C@H](N)CS	–	–	–	13	75	10	25	88	450	80	50
